# Columns and labels:
# Pf1 PHD1 = Pf1 PHD1 (Homo sapiens, UniProt Q96QT6); assay: NMR of mixture of 15N-MRG15 CD and 15N-Pf1 PHD1; assay type: binding; details: 1:1 mixture, absence of histone targets
# Summary of the method: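 Both proteins were recombinant, expressed in E. coli BL21(DE3) and uniformly 15N-labelled by growth in M9 minimal medium with 15N-ammonium sulfate. They were purified by affinity resin, TEV cleavage and reversed-phase HPLC, then lyophilized; labelling was confirmed by ESI-MS. Pf1 PHD1 was refolded in 6 M Gdn-HCl with 50 mM DTT (42 °C, 5 h), given ZnSO4, and gel-filtered. Concentrations were measured spectrophotometrically.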
# [1] = test system: Pf1 PHD1/MBD (residues 48–241); assay: NMR of 15N-labeled Pf1 PHD1/MBD with MRG15 proteins; assay type: binding, human
# [2] = test system: Pf1 PHD1 (residues 48–116); assay: NMR of 15N-labeled Pf1 PHD1 with full-length MRG15 and Pf1 MBD; assay type: binding, human; details: 1:1 mixture with full-length MRG15; pH 7.5, 25 °C
# H3 (1-42) = assay: 15N-labeled H3; assay type: binding, human; details: 80 μM 15N-H3, 2 equivalents unlabeled Pf1 PHD1; 20 mM Tris-d11 pH 6.0, 50 mM NaCl, 10 μM ZnSO4, 15 mM DTT, 25 °C
molecule,measurement,setting,value
"MRG15 CD: MRG15 CD (residues 1–90) (protein, left off: His6, N-terminal, cleaved) MAPKQDPKPKFQEGERVLCFHGPLLYEAKCVKVAIKDKQVKYFIHYSGWNKNWDEWVPESRVLKYVDTNLQKQRELQKANQEQYAEGKMR",direct interaction of MRG15 CD and Pf1 PHD1,Pf1 PHD1,largely unperturbed
same,involvement of MRG15 CD in PHD1 interactions,[1]; 1D 1H NMR of Pf1 PHD1/MBD-MRG15 complex (Supp. Fig. S4),appeared to be not involved in PHD1 interactions
"full-length MRG15: full-length MRG15 (residues 1–323) (protein, left off: His tag (from the vector pMCSG7), end not stated, state not stated) MAPKQDPKPKFQEGERVLCFHGPLLYEAKCVKVAIKDKQVKYFIHYSGWNKNWDEWVPESRVLKYVDTNLQKQRELQKANQEQYAEGKMRGAAPGKKTSGLQQKNVEVKTKKNKQKTPGNGDGGSTSETPQPPRKKRARVDPTVENEETFMNRVEVKVKIPEELKPWLVDDWDLITRQKQLFYLPAKKNVDSILEDYANYKKSRGNTDNKEYAVNEVVAGIKEYFNVMLGTQLLYKFERPQYAEILADHPDAPMSQVYGAPHLLRLFVRIGAMLAYTPLDEKSLALLLNYLHDFLKYLAKNSATLFSASDYEVAPPEYHRKAV",effect on 15N-Pf1 PHD1/MBD spectrum,"[1]; equimolar, 20 mM Tris pH 7.5, 50 mM NaCl, 10 μM ZnSO4, 15 mM DTT, 0.2% NaN3, 25 °C",disappearance of most of the resonances belonging to the PHD1 domain
same,effect on 15N-PHD1 spectrum without Pf1 MBD,[2],little or no perturbations compared to the apo-PHD1
"PHD1: human Pf1 PHD1 domain (residues 48–116) (protein, left off: GST, end not stated, cleaved) RRSGRATNHDSCDSCKEGGDLLCCDHCPAAFHLQCCNPPLSEEMLPPGEWMCHRCTVRRKKREQKKELG",perturbation of H3 (1-42) resonances,H3 (1-42),The amide resonances of Thr3 and Lys4 were broadened beyond detection upon PHD1 addition while that of Thr6 was significantly broadened

# From PMC3428507 (Journal of molecular biology, 2012)
